LMPTP inh: blocks human LMPTP phosphatase. recombinant LMPTP-A, OMFP fluorogenic substrate, fluorescence intensity. inhibition, % at 20 µM. actives 0.22% (n = 360,000). AID 651560;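 active = compounds that cut the enzyme signal by at least half of the control window in the single-dose screen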
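material = LMPTP-A | quantity = 0.625 nM enzyme | reagent = OMFP substrate, 400 µM final | buffer or medium = Bis-Tris pH 6.0, DTT, detergent | detection = endpoint fluorescence intensity from OMFP dephosphorylation | dosing = single 20 µM dose | read-out basis = % inhibition relative to no-enzyme and uninhibited control wells | control set = no-enzyme and uninhibited controls | timing = 50 min at room temperature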
SUMO1-SIM PPI: SUMO1-SIM interaction modulation | P63165 | SUMO1 binding to a labelled peptide, TR-FRET, 1 h | inhibition, % at 20 µM | actives 0.33% (n = 360,000); in the data active = inhibition above about 37%
STEP block: STEP (human) phosphatase inhibition. P54829. recombinant STEP, OMFP fluorogenic substrate, fluorescence. inhibition, % at 20 µM. actives 0.25% (n = 360,000). AID 588621;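 active = inhibition at 20 µM, scaled per plate between control wells, above about 37%, limit read from the data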
Target sequence (P54829 whole entry, looked up): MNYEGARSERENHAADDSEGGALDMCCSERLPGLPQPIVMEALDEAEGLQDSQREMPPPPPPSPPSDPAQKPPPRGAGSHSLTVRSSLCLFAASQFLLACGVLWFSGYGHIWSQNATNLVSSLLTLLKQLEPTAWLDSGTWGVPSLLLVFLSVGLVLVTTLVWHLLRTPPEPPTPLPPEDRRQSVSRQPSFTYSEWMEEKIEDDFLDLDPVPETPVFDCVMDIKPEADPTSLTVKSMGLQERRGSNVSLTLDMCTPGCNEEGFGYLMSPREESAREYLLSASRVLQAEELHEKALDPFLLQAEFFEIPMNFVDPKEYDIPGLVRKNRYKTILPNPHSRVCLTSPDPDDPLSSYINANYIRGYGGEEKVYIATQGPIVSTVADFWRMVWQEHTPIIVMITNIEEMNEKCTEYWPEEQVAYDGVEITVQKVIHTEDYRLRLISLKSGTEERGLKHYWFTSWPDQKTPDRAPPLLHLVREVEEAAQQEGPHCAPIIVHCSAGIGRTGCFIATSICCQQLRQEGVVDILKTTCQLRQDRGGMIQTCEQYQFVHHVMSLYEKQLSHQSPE
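Material: STEP (striatal-enriched tyrosine phosphatase) enzyme, cell-free; Compound dosing: 20 µM single dose in 1% DMSO; Technique: fluorescence read at 480 nm ex / 540 nm em; Times: reaction 20 min, ambient temperature; Medium: 50 mM Bis-Tris pH 6.0 with 2.5 mM DTT and 0.005% Tween 20; Also added: OMFP at 25 µM.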
Scp1 inh: Scp-1 (human) phosphatase inhibition | Q9GZU7 | Recombinant Scp1, phosphopeptide, malachite green phosphate absorbance | inhibition, % at 20 µM | actives 0.88% (n = 340,000);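 active = inhibition above about 50% at 20 µM, limit read from the data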
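Assay system: SCP-1 catalytic fragment, aa 76-261 | Buffer or medium: Tris acetate buffer pH 5.5 with MgCl2 and Tween-20 | Compound: One concentration, 20 µM, with 1.0% DMSO | Also added: Phospho 17-mer peptide substrate | Signal: Absorbance at 630 nm | Incubation: 45 min enzyme reaction at room temperature | Measure: % inhibition of SCP-1 phosphate liberation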
GRK2 inh: human GRK2 inhibition via aptamer displacement | bead flow cytometry, FAM-aptamer displacement from GRK2 | inhibition of aptamer binding, % at 10 µM | actives 0.59% (n = 330,000);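 active = inhibition of aptamer binding above 40%, roughly 3 SD of noise, on plates passing a quality check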;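 note: median bead fluorescence of bound FAM aptamer so fluorescent compounds give negative values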
DNMT1 block: DNMT1 (human) enzyme inhibition. inhibition (reported as % activation of signal), % at 10 µM. AID 588458. actives 0.83% (n = 360,000). P26358. DNMT1 molecular beacon, Hinp1I cleavage, fluorescence; in the data active = inhibition above about 50%
GRK2 inh confirm: confirmation of human GRK2 inhibitors displacing RNA aptamer. shares compounds with GRK2 inh. bead-bound GRK2, FAM-aptamer displacement, flow cytometry. aptamer displacement, % at 10 µM. actives 4% (n = 2,000). AID 504451;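 active = aptamer displacement above 40%, near three times the noise of non-fluorescent compounds, on plates passing quality checks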;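 note: negative values mostly reflect intrinsic compound fluorescence rather than true enhancement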
Aptamer quench 1: counter-screen for GRK2 aptamer inhibitors: fluorescent aptamer quenchers | Fluorescent RNA aptamer beads, quenching, flow cytometry; active compounds read high | fluorescence change (kMESF span), kMESF (concentration not given with the values) | shares compounds with GRK2 inh | AID 504521 | 110 tested, under 10 active;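 active = compounds whose bead fluorescence drops by more than 37 kMESF across the dose range, marking them as dye quenchers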
Aptamer quench SP: quenches fluorescent RNA aptamer, GRK2 hit artifact; shares compounds with GRK2 inh; Carboxyfluorescein RNA aptamer on beads, flow cytometry quenching; active compounds read low; fluorescence response (% of DMSO), % at 10 µM; 2,000 tested, under 10 active;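 active = compounds that quench the bead-bound fluorescent RNA probe, cutting fluorescence to under half of the solvent control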;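 note: counterscreen run without GRK2 so only probe quenching by compound is measured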
GRK2 CP2: confirmation of human GRK2 inhibitors binding RNA aptamer site; inhibition of aptamer binding, % at 10 µM; shares compounds with GRK2 inh; bead-bound GRK2, FAM-aptamer displacement, flow cytometry; 360 tested, under 10 active;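 active = inhibition of aptamer binding above 40%, about triple the noise seen with nonglowing compounds, on plates passing quality control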;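 note: negative values mostly come from compounds that fluoresce themselves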
FAM quench CP2: quenches fluorescent RNA aptamer, GRK2 hit artifact | shares compounds with GRK2 inh | carboxyfluorescein RNA aptamer beads, flow cytometry quenching; active compounds read low | fluorescence response vs DMSO, % at 10 µM | 360 tested, under 10 active;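 active = response vs DMSO under 50%, meaning signal dropped by over half, treated as fluorescence quencher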;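 note: labelled aptamer on streptavidin beads without GRK2 as a quench counter-screen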
Numbers stand for hits; . = inactive; / = not tested or not shown. Most compounds without a hit are left out; they make up all but 2.2% or so of the library.

SMILES | LMPTP inh | SUMO1-SIM PPI | STEP block | Scp1 inh | GRK2 inh | DNMT1 block | GRK2 inh confirm | Aptamer quench SP | others
CCCc1cc(=O)oc2c(CN3CCN(C)CC3)c(O)ccc12 | . | . | . | . | 51.0 | . | . | .
CN(Cc1ccccc1)C(=O)COC(=O)CCC(=O)c1ccc(F)cc1 | . | . | . | . | . | . | . | .
OC[C@@H]1CN(C2CCCC2)C[C@H](n2cnc3c(NC4CC4)ncnc32)O1 | . | . | . | / | / | . | / | /
CC(C)C[C@H]1CN=C(Nc2ccccc2)N1CC1CCCCCC1 | . | . | . | . | 58 | . | . | .
NC(Cc1ccc(Cl)cc1)c1csc(Nc2ccc(-c3ccccc3)nn2)n1 (stereo unspecified) | . | . | . | / | / | . | / | /
CC(C)c1cc(Cn2c3ccccc3c(=O)n2C(C)Cn2cc(CCCC#N)nn2)on1 (stereo unspecified) | . | . | / | / | / | / | / | /
COc1cccc(Nc2nc(C(N)C3CCCCC3)cs2)n1 (stereo unspecified) | . | . | . | / | / | . | / | /
C=C(C)C(=O)Nc1cccc(C2=NOC3(C2)C[C@H](C(N)=O)N(C(=O)CC#N)C3)c1 (stereo partly specified) | / | / | / | 57 | 67 | / | . | . | Aptamer quench 1=.
Cc1cc2c(=O)[nH]c(N)nc2[nH]1 | . | . | . | / | / | . | / | /
CC(C)C[C@H](NC(=O)OC(C)(C)C)C(=O)N1CCC(C(=O)O)CC1 | . | . | . | . | 65.0 | . | . | .
Brc1cnc2nc(SCc3nc4ccccc4[nH]3)[nH]c2c1 | . | . | . | . | . | . | / | /
NC(=O)Cc1ccc(C(=O)c2ccccc2F)s1 | . | . | . | . | . | . | . | .
COc1ccc(CC(=O)NNC(=O)COc2ccc(F)cc2)cc1S(=O)(=O)N1CCOCC1 | . | . | . | . | 41.0 | . | . | .
COc1ccccc1-c1oc2ccccc2c1C#CC1(N)CCCCC1 | . | . | . | . | . | . | / | /
CCCOc1ccc(F)cc1-c1cc(C(=O)Nc2ccccc2)[nH]n1 | . | . | . | / | / | . | / | /
O=C(C[C@@H]1CC[C@H](NS(=O)(=O)c2ccccc2F)[C@@H](CO)O1)NCCCN1CCOCC1 | . | . | / | / | / | / | / | /
Cc1ccc2nc(-c3ccccn3)c(Nc3ccccc3C)n2c1 | . | . | . | . | 84.0 | . | . | .
Cc1ccc(-c2nn(-c3ccccc3)cc2/C=C/C(=O)OCC(=O)NC2CC2)o1 | . | . | . | . | 78 | . | . | .
CNC(=O)C[C@@H]1C(=O)N(C2CCCCC2)CC1(C)C | . | . | . | / | / | . | / | /
O=C(O)C1C2C=CC(C2)C1C(=O)NCc1cccnc1 (stereo unspecified) | . | . | . | . | . | . | / | /
